Assay: Toxicity liver stage against HepG2, at 10uM
Format: cell-based
Set-up: test concentration 10 uM, cell line HepG2-A16-CD81EGFP
Settings: human, HepG2-A16-CD81EGFP cells; read-out: INHIBITION
Summary of the method: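 Uninfected HepG2-A16-CD81EGFP cells, 3 × 10^3 per well, 1536-well, plated on prespotted compound at 10 μM final, parasite-free screening media added to match infected plates; puromycin 10 μM positive, DMSO 0.5% negative; run in parallel with 48 h PbLuc assay at 37 °C, 5% CO2; viability by CellTiter-Glo luminescence, normalized to controls.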

SMILES | cytotoxicity at 10 µM [%]
CCOCCCNC(=O)C(NC(=O)Cc1cccs1)c1ccccc1 (configuration not stated) | 12.3
Cc1ccc(C)c(CSc2nnc([C@@H](N)C(C)C)o2)c1 | 5.95
COCCN1C[C@H]2CN(C(=O)c3ccno3)CCN2C1=O | 1.29
COC(=O)c1ccc(-c2ccc(/C=C3\C(=O)NC(=N)N3C)o2)cc1 | -66.3
COc1cnc(CSc2nnc(C)s2)cc1OCC(N)=O | 8.52
CCS(=O)(=O)N1CCc2ccc(NC(=O)Nc3ccccc3C)cc21 | 13.1
O=C1CC2(CCN(C(=O)c3ccccn3)CC2)Oc2c(Br)cc(Br)cc21 | 11.5
CC(C)CN1CC(O)CN(S(=O)(=O)c2ccc(F)cc2)CC1=O (configuration not stated) | 2.99
COc1ccccc1C(=O)N1CC(=O)N(CC2CC2)CC(O)C1 (configuration not stated) | 5.99
COC(=O)c1ccc(C2CC(=O)Nc3c2cnn3C)cc1 (configuration not stated) | -2.56
O=C(Cn1cnc2ccsc2c1=O)NCCCc1nnc2ccccn12 | 1.43
O=C(CCn1ccc(=O)[nH]c1=O)N1CCC(Oc2ccccn2)CC1 | -1.47
Cn1cnc(S(=O)(=O)NCC2(O)CCOc3ccccc32)c1 (configuration not stated) | 12
CCOCc1cnc2n1CCN(C(=O)Cc1cccs1)C2C (configuration not stated) | 8.04
CNC(=O)N1CCN(C(=O)C(C)C)CC2(CC(=O)N(C)C2)C1 (configuration not stated) | 7.43
CS(=O)(=O)N1CCCC12CCCN(C(=O)c1cc(F)cc(F)c1)C2 (configuration not stated) | -140
Cc1ncsc1CN1C[C@H]2OCC[C@H]2[C@H](C(=O)NCC2CC2)C1 | 5.6
COCC1c2c(cnn2C)CCN1Cc1ccc(C)o1 (configuration not stated) | -5.73
CC(C)CC(=O)N1CCN(C(=O)NC(C)C)CC2(CC(=O)N(C)C2)C1 (configuration not stated) | 3.25
Cc1ccc(NC(=O)CC2Cn3ncnc3NC2=O)cc1C (configuration not stated) | 10.5
CCOCCCNC(=O)CN(c1cc(C)cc(C)c1)S(C)(=O)=O | 4.48
CCC(C)NC(=O)c1ccn(COc2ccccc2Cl)n1 (configuration not stated) | 5.75

SMILES | cytotoxicity at 10 µM [%]
Cc1nccn1-c1nccnc1C1CCCN(C)C1 (configuration not stated) | 2.2
c1ccc(-c2nc(CCNCc3ccccn3)co2)cc1 | -1.89
O=S(=O)(NC1CCOC1)c1ccc(C(F)(F)F)nc1 (configuration not stated) | 8.16
O=C(CCCc1nc2ccccc2[nH]1)N1CCCC1c1ccncc1 (configuration not stated) | 3.79
CCc1noc(CNc2cccc(C(=O)N3CCSCC3)c2)n1 | -5.73
COc1cccc(C2(C(=O)NC3CCc4nccn4C3)CCCC2)c1 (configuration not stated) | 2.74
Cc1cc(CN(C)C(=O)NC(C)Cc2ccco2)no1 (configuration not stated) | 6.62
CC(C)(C)OC(=O)N1CCC(NC2CCS(=O)(=O)C2)CC1 (configuration not stated) | -6.72
O=C(c1cccc(F)c1F)N1CCn2c(nnc2C(F)(F)F)C1 | -8.22
COCCc1nc(-c2cnn3c(C)cc(C)nc23)no1 | 2.49
Cc1cn2c(n1)CCC(NS(=O)(=O)c1ccc(C)s1)C2 (configuration not stated) | 12.9
CC(C)(O)CN1CCN(C(=O)c2cccn2Cc2cccnc2)CC1 | -0.787
CC(=O)Nc1ccc(CNc2cccc(CS(C)(=O)=O)c2)cc1 | -6.91
CCCC(NC(=O)c1cc(C)ccc1O)c1nnn[nH]1 (configuration not stated) | -3.26
CCc1nc(NS(=O)(=O)c2cc(C)c(F)cc2Cl)no1 | 15.8
Cc1cnn(CCNCc2ccc(OCc3ccccn3)cc2)c1 | 0.686
CC(=O)N1CCCN(Cc2nnc(C(C)(C)C)o2)CC1 | -4.13
O=C(NCCCn1cccn1)C1(c2cccc(Cl)c2)CC1 | 17.9
CC1(NC(=O)Cc2csc(-c3ccccc3Cl)n2)CCS(=O)(=O)C1 (configuration not stated) | -9.81
CCc1nccn1C1CCCN(C(=O)c2ccnc(C)n2)C1 (configuration not stated) | -1.12
Cc1sc2nc(C(F)(F)F)nc(N3CCC(NS(C)(=O)=O)CC3)c2c1C | -17
CC(=O)N1CCN(c2nc(C(F)(F)F)nc3sc(C)c(C)c23)CC1 | -4.33

SMILES | cytotoxicity at 10 µM [%]
Cn1cc(S(=O)(=O)N2CCCC2Cn2ccnc2)cn1 (configuration not stated) | 6.58
CC(C)c1noc(CS(=O)(=O)Cc2nc(C(C)C)no2)n1 | -7.85
CCN(Cc1cccc(NC(=O)COC)c1)C(C)=O | -125
O=C(NC1CCN(c2ccccc2Br)C1)c1c[nH]nn1 (configuration not stated) | -17.9
COc1ccc(C2CCCN2Cc2cnn(C)c2)cc1 (configuration not stated) | 7.53
Cc1cc(C)n(C2CN(CC(O)Cn3cccn3)C2)n1 (configuration not stated) | -5.09
NS(=O)(=O)c1cnn(-c2ccc(NC(=O)CC3CCCC3)cn2)c1 | 6.74
CCN(CC1CCCO1)C(=O)NCCNC(=O)c1ccccc1F (configuration not stated) | 5.63
COCCn1c2c(ccc1=O)CCN(C(=O)CC1CC1)CC2 | 2.24
O=C(CC1CCCC1)N1C[C@@H]2CN(Cc3ccoc3)CCO[C@@H]2C1 | -79.3
O=C(c1ccnnc1)N1C[C@H]2CN(Cc3cccc(F)c3)C(=O)[C@H]2C1 | -77.3
Cc1noc(C)c1CN1CC[C@H]2C[C@H](c3ccncn3)O[C@@H]2C1 | -69.5
Cc1nc([C@@H]2C[C@@H]3CCN(C(=O)Cc4cccc(F)c4)C[C@H]3O2)no1 | 4.17
COCCN(Cc1sccc1C)C(=O)COc1ccccc1O | -145
Cc1c(NC(=O)c2cnc[nH]2)cccc1C(=O)NC(C)(C)C | -6.46
O=C(C1CCCO1)N1CCC(Cn2cc(C3CCCC3)nn2)CC1 (configuration not stated) | 5.61
CN(C)c1nc2c(c(N3CCCC3)n1)CCN(C(=O)c1ccc[nH]1)CC2 | 7.81
CCCOCC1CCN(C(=O)Cn2cccc(C(F)(F)F)c2=O)C1 (configuration not stated) | -16.3
Cc1nc2c(NC(CC(C)(C)C)c3cccnc3)ncnc2o1 (configuration not stated) | 4.24
Cc1ccc(OCC2CCCN(c3nc(CO)cs3)C2)cc1 (configuration not stated) | 5.4
Cc1nn(C)c(C)c1-c1cc(-c2cnn(C)c2C2CC2)c(C#N)c(N)n1 | 18
Cc1cc(C(=O)N2CCn3nc(C(=O)NC4CC4)cc3C2)nc(C)n1 | 1.15

SMILES | cytotoxicity at 10 µM [%]
O=S1(=O)C[C@@H]2[C@H](C1)N(Cc1ncc[nH]1)CCN2CCCc1ccccc1 | 0.662
Nc1cc(N2CCCC(Cc3ccc(F)cc3F)(C(=O)O)C2)ncn1 (configuration not stated) | 10.6
Cc1ccc(C(=O)NC2CCN(C)CC2)cc1N(C)S(C)(=O)=O | -0.853
Cc1ccc(-c2cc(C(=O)N(C)Cc3noc4c3CCCC4)[nH]n2)o1 | -11
O=C(CCCN1CCCCC1)N[C@H](C(=O)O)c1cccc(F)c1F | -13.2
CN(CC1CCCN1C)c1nccc(C2CCCC2)n1 (configuration not stated) | -12.9
CNc1ccc(CC2CCCN(C(=O)c3cnc(C)nc3)C2)nn1 (configuration not stated) | -1.2
Cc1cnn(CCNCc2cc(C#N)ccc2F)c1 | -10.1
CNC(=O)CN1CCC(NC(=O)N(C)Cc2c(C)noc2C)CC1 | 2.1
CCCN1CCCC1Cn1nc(C)cc1C (configuration not stated) | -7.72
CCN(CC1CCOC1)C(=O)c1cnc2onc(C)c2c1 (configuration not stated) | -10.4
Cc1csc(C2CCCCN2C(=O)CN(C)C2CC2)n1 (configuration not stated) | -1.9
CCn1ccnc1CN1CCCN(C(=O)Cc2ccc(C)nc2)CC1 | -1.92
CC(C)c1nc(CN2CCN(CC3CCCO3)CC2)cs1 (configuration not stated) | -1.52
Cc1[nH]c2c(C)cccc2c1CC(=O)N(C)CCN(C)C | 1.14
CC(=O)N1[C@H](Cn2cncn2)C[C@@H]2CN(Cc3ccccn3)CC[C@@H]21 | 0.732
COC[C@H]1CNC(=O)[C@@H]2CCN(Cc3ccc(F)cc3)CC[C@H]12 | 14.2
CC(=O)NCC(=O)N1CCC2(CC1)NC(=O)CC2c1cccnc1 (configuration not stated) | -72.5
CN1CC[C@H]2[C@H](C[C@@H](CN3CCCC3)N2c2nccs2)C1 | 3.59
CS(=O)(=O)NCc1nnc2n1CCN(Cc1cccs1)CC2 | -71.7
CN(C)C(=O)[C@H]1CO[C@H]2CCN(c3ncc(F)cn3)C[C@H]2C1 | 7.75
O=C(c1cscn1)N1CCC2(CN(Cc3ccoc3)C2)C1 | 7.2

SMILES | cytotoxicity at 10 µM [%]
COCCC1COC2(CCN(C(=O)c3cccnc3)CC2)C1 (configuration not stated) | -72.4
Cc1nc(CN2CCC3(CC2)CC(c2cccnc2)C(=O)N3C)cs1 (configuration not stated) | 9.95
O=C(NCc1cncc2c1CCN(C1CCOCC1)C2)c1ccno1 | -2.67
CS(=O)(=O)N1CCC2(CCCN(Cc3ccccn3)C2)CC1 | -121
O=C([C@H]1C[C@H]2OCC[C@H]2N(Cc2ccco2)C1)N1CCCO1 | 8.73
Cc1cccc(CN2CC[C@H]3O[C@H](C(=O)Nc4cnccn4)CC[C@H]32)n1 | -144
CCc1cnc(N2CCC3(CC(=O)N(Cc4csc(C)n4)C3)C2)nc1 (configuration not stated) | -2.71
CCCS(=O)(=O)N1CCOC2(CCCN(Cc3ccccn3)C2)C1 (configuration not stated) | -0.58
CN1[C@H](Cn2cncn2)C[C@@H]2CN(C3CCOCC3)CC[C@@H]21 | 4.56
O=C(O)c1cc2c(nc1-c1ccoc1)CCN(Cc1ccco1)CC2 | -78.9
Cc1cccc(CN2C(=O)C[C@H]3[C@@H]2CCN3Cc2cccs2)n1 | -79.6
O=C([C@@H]1CCO[C@@H]2CCN(CC3CCOCC3)C[C@H]21)N1CCCO1 | 7.37
COc1cc(N2C[C@@H]3COC[C@]3(COCc3ccncc3)C2)ncn1 | -72.4
Cc1cc(CN2C[C@@H]3COC[C@@H](C(=O)N4CCCCO4)[C@@H]3C2)no1 | -80.6
O=C(c1cccnc1)N1CCC2(CC1)CC(Oc1ccccc1)CO2 (configuration not stated) | 1.65
CCOCC(=O)N1Cc2nccn2CC(CN2CCCC2)C1 (configuration not stated) | -76.3
c1cc(CN2CCOCC3(C2)CN(Cc2nccs2)CCO3)ccn1 (configuration not stated) | 2.14
CCn1cc2[nH]c(OC)c(CNC(=O)C3CCCN(C)C3)cc-2c1=O (configuration not stated) | 11.3
COCC1N(C(=O)c2ccco2)C2CCC1(O)CC2 (configuration not stated) | 1.4

— ChEMBL document CHEMBL4513216, “Probing the Open Global Health Chemical Diversity Library for Multistage-Active Starting Points for Next-Generation Antimalarials” (ACS Infect Dis, 2020)
